Reference: ChEMBL document CHEMBL4020820, “Insights into the Impact of a Membrane-Anchoring Moiety on the Biological Activities of Bivalent Compounds As Potential Neuroprotectants for Alzheimer's Disease” (J Med Chem, 2018)
Calls of active or inactive are those of the source. The calls are words filed in the database; no cut-off is given here.

How the values were obtained:
[1] = Neuroprotective activity against tetracycline removal-induced cytotoxicity in human MC65 cells assessed as increase in cell viability after 72 hrs by MTT assay; format: functional, cell-based; conditions: MC65, 72 h
Procedure, shortened: (§1)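 MC65 cells kept in DMEM/10% FBS with 1 µg/mL tetracycline and G418. Cells washed twice with PBS, seeded in Opti-MEM at 4×10^4/well without tetracycline, given compound (0.3 µM, alone or in combination), 72 h at 37 °C. MTT added for 4 h, formazan dissolved in DMSO, A570 read. Viability as % of +TC controls; six replicates, ≥3 independent runs.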

Lipid bilayer [2] = experiment: Binding affinity to DPPC membrane assessed as appearance of disordered membrane structure at […] at 25 degC by WAXD analysis; conditions: in the assay text read “SAXD analysis” for “WAXD analysis”
Procedure, shortened: (§2)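 DPPC (2 mg) with compound at 10:1 lipid:compound molar ratio, hydrated in 100 mM NaCl, 25 mM Hepes pH 7.4, vortexed at 55 °C to form multilamellar vesicles. Small- and wide-angle X-ray diffraction at 25 and 50 °C; 10 min equilibration, 10 min exposure; d-spacings and chain packing read from reflections.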

Lipid bilayer [3] = experiment: Binding affinity to DPPC membrane assessed as change in enthalpy by differential scanning calorimetry (reference value: 8.7 kcal/mol)
Procedure, shortened: (§3)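 Multilamellar DPPC vesicles (2 mg lipid) with compound at various lipid:compound molar ratios (40:1 up to 5:1) in 100 mM NaCl, 25 mM Hepes pH 7.4, made by vortexing at 55 °C. Samples degassed 10 min, buffer as reference. DSC scans 10–60 °C at 60 °C/h. Traces normalized to DPPC content. Onset (Tc), completion temperature and enthalpy taken from thermograms.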

Brain [4] = experiment: Effect on oxidative phosphorylation efficiency in C57BL/6 mouse brain mitochondria assessed as respiratory control ratio at 3.3 uM using succinate as substrate (reference value: 2.3 +/- 0.2); format: ADME
Lipid bilayer [5] = experiment: Binding affinity to DPPC membrane assessed as shift in onset of transition temperature at 40:1 […] molar ratio by differential scanning calorimetry; procedure, shortened: as §3
Lipid bilayer [6] = experiment: Binding affinity to DPPC membrane assessed as phase separation in membrane structure at […] at 50 degC by SAXD analysis; procedure, shortened: as §2
Brain [7] = experiment: Effect on oxidative phosphorylation efficiency in C57BL/6 mouse brain mitochondria assessed as ADP/O ratio at 3.3 uM using succinate as substrate (reference value: 1.3 +/- 0.2); format: ADME
Brain [8] = experiment: Effect on oxidative phosphorylation efficiency in C57BL/6 mouse brain mitochondria assessed as ADP/O ratio at 3.3 uM using glutamate (reference value: 2.3 +/- 0.3); format: ADME
Lipid bilayer [9] = experiment: Binding affinity to DPPC membrane assessed as appearance of disordered membrane structure at […] at 25 degC by SAXD analysis; procedure, shortened: as §2
Brain [10] = experiment: Effect on oxidative phosphorylation efficiency in C57BL/6 mouse brain mitochondria assessed as respiratory control ratio using glutamate at 3.3 uM (reference value: 3.8 +/- 0.5); format: ADME
N2a = experiment: Neuroprotective activity in mouse N2A cells assessed as increase in neurite outgrowth at 0.3 uM after 48 hrs by fluorescent microscopic method; format: functional, cell-based
Procedure, shortened: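 N2a cells seeded at 1×10^4/well in MEM with 0.5% FBS plus compound (0.3 µM) for 48 h. Neurite outgrowth stain, then fluorescence imaging at 10× (20 images per well). Average neurite length quantified; mean ± SEM, n=3.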

[11] = Effect on electron transport chain mitochondrial complex-2 activity in C57BL/6 mouse brain mitochondria assessed as change in rate of oxidation of DCPIP at 3.3 uM using succinate as substrate in presence of decylubiquinone by spectrophotometry; format: ADME
Procedure, shortened: (§4)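 Frozen-thawed C57BL/6 mouse brain mitochondria solubilized in 5% cholate (pH 7.2), diluted in KME buffer (100 mM KCl, 50 mM MOPS, 1 mM EGTA), treated with compound at 3.3 µM. Complex I: NADH consumption at 340 nm with 100 µM antimycin A, 1 mM decylubiquinone, 150 µM NADH, 40 µg/mL protein, ± 7.5 µM rotenone. Complex IV taken after background subtraction. Mean ± SEM, n=4.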

Brain [12] = experiment: Effect on oxidative phosphorylation efficiency in C57BL/6 mouse brain mitochondria assessed as decrease in ADP-stimulated respiratory rate of glutamate at 3.3 uM; format: ADME
Lipid bilayer [13] = experiment: Binding affinity to DPPC membrane assessed as phase transition completion temperature at 5:1 […] molar ratio by differential scanning calorimetry (reference value: 43.1 degC); procedure, shortened: as §3
[14] = Effect on electron transport chain mitochondrial complex-1 activity in C57BL/6 mouse brain mitochondria assessed as change in rate of NADH consumption at 3.3 uM in presence of antimycin A/decylubiquinone by spectrophotometry; format: ADME; procedure, shortened: as §4
Brain [15] = experiment: Effect on oxidative phosphorylation efficiency in C57BL/6 mouse brain mitochondria assessed as change in state 3 respiratory rate of glutamate at 3.3 uM relative to control; format: ADME
[16] = Effect on electron transport chain mitochondrial complex-3 activity in C57BL/6 mouse brain mitochondria assessed as change in initial rate of reduction of cytochrome C at 3.3 uM in presence of decylubiquinone by spectrophotometry; format: ADME; procedure, shortened: as §4
Brain [17] = experiment: Effect on oxidative phosphorylation efficiency in C57BL/6 mouse brain mitochondria assessed as change in state 3 respiratory rate of succinate at 3.3 uM; format: ADME
[18] = Effect on electron transport chain mitochondrial complex-4 activity in C57BL/6 mouse brain mitochondria assessed as change in first-order rate of consumption of reduced cytochrome C at 3.3 uM measured over 7.5 mins by spectrophotometry; format: ADME; conditions: 0.125 h; procedure, shortened: as §4
Brain [19] = experiment: Effect on oxidative phosphorylation efficiency in C57BL/6 mouse brain mitochondria assessed as change in state 4 respiratory rate of succinate at 3.3 uM; format: ADME
Cortical neurone = experiment: Neuroprotective activity in E17 rat primary cortical neurons assessed as increase in neurite outgrowth after 4 days by DAPI-staining based assay; format: functional, cell-based
Procedure, shortened: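 Rat E17 cortical neurons on poly-D-lysine coverslips (2×10^4/well) in neurobasal/B27/Glutamax, treated with DMSO or compound from DIV1. Fixed at DIV5 in 4% PFA; neurites immunostained for beta III tubulin, nuclei with DAPI.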

Lipid bilayer [20] = experiment: Binding affinity to DPPC membrane assessed as increase in membrane thickness at […] at 50 degC by SAXD analysis; procedure, shortened: as §2
MC65 = experiment: Neuroprotective activity against tetracycline removal-induced cytotoxicity in human MC65 cells assessed as increase in cell viability at 0.3 uM after 72 hrs by MTT assay; format: functional, cell-based; procedure, shortened: as §1

Row | Activity (Lipid bilayer [2]) | deltaH (Lipid bilayer [3]) | Ratio (Brain [4]) | Activity (Lipid bilayer [5]) | Ratio (Brain [7]) | Ratio (Brain [8]) | Activity (Lipid bilayer [9]) | Ratio (Brain [10]) | SMILES | EC50 [1] | Activity (N2a) | other results
1 | Active | 3 to 5 kcal/mol | 2.6 | Active | 1.1 | 2.4 | Active | 3.9 | COc1cc(/C=C/C(=O)/C(Cc2cn(CCNC(=O)COCC(=O)NCCCCN[C@H]3CC[C@@]4(C)C(=CC[C@H]5[C@@H]6CC[C@H]([C@H](C)CCCC(C)C)[C@@]6(C)CC[C@@H]54)C3)nn2)=C(O)/C=C/c2ccc(O)c(OC)c2)ccc1O | 56.5 nM | – | T (Lipid bilayer [13]): 42.4 °C; Activity (Lipid bilayer [20]): Active
2 | – | – | 1.2 | – | – | – | – | – | CCCCNC(=O)COCC(=O)NCCn1cc(C/C(C(=O)/C=C/c2ccc(O)c(OC)c2)=C(O)\C=C\c2ccc(O)c(OC)c2)nn1 | – | inactive | Activity (MC65): inactive

The remaining lines, values behind:

Row | SMILES | Activity (Lipid bilayer [2]) | deltaH (Lipid bilayer [3]) | Ratio (Brain [4]) | Activity (Lipid bilayer [5]) | Ratio (Brain [7]) | Ratio (Brain [8]) | Activity (Lipid bilayer [9]) | Ratio (Brain [10]) | EC50 [1] | Activity (N2a) | other results
3 | COc1cc(/C=C/C(=O)/C(Cc2cn(CCNC(=O)COCC(=O)NCCCCO[C@H]3CC[C@@]4(C)C(=CC[C@H]5[C@@H]6CC[C@H]([C@H](C)CCCC(C)C)[C@@]6(C)CC[C@@H]54)C3)nn2)=C(O)/C=C/c2ccc(O)c(OC)c2)ccc1O | Active | 3 to 5 kcal/mol | 2.4 | Active | 1.2 | 2.4 | Active | 4.4 | 296 nM | – | Activity (Lipid bilayer [6]): Active
4 | COc1cc(/C=C/C(=O)/C(Cc2cn(CCNC(=O)COCC(=O)NCCCCO[C@H]3CC[C@@]4(C)C(=CC[C@H]5[C@@H]6C[C@@H]7O[C@]8(CC[C@@H](C)CO8)[C@@H](C)[C@@H]7[C@@]6(C)CC[C@@H]54)C3)nn2)=C(O)/C=C/c2ccc(O)c(OC)c2)ccc1O | Active | 3 to 5 kcal/mol | 2.1 | Active | 1.1 | 2.3 | Active | 3.9 | 8.3 nM | Active | Activity [11]: Not Active; Activity (Brain [12]): Toxic; T (Lipid bilayer [13]): 42.4 °C; Activity [14]: Not Active; Activity (Brain [15]): 11.5%; Activity (Lipid bilayer [6]): Active; Activity [16]: Not Active; Activity (Brain [17]): Non-Toxic; Activity [18]: Not Active; Activity (Brain [19]): Non-Toxic; Activity (Cortical neurone): Active
5 | COc1cc(/C=C/C(=O)/C(Cc2cn(CCCCCCNC(=O)COCC(=O)NCCCCO[C@H]3CC[C@@]4(C)C(=CC[C@H]5[C@@H]6C[C@@H]7O[C@]8(CC[C@@H](C)CO8)[C@@H](C)[C@@H]7[C@@]6(C)CC[C@@H]54)C3)nn2)=C(O)/C=C/c2ccc(O)c(OC)c2)ccc1O | – | – | – | – | – | – | – | – | 30.3 nM | Active | Activity (Cortical neurone): Active
6 | COc1cc(/C=C/C(=O)/C(Cc2cn(CCCCCCNC(=O)COCC(=O)NCCCCN[C@H]3CC[C@@]4(C)C(=CC[C@H]5[C@@H]6CC[C@H]([C@H](C)CCCC(C)C)[C@@]6(C)CC[C@@H]54)C3)nn2)=C(O)/C=C/c2ccc(O)c(OC)c2)ccc1O | – | – | – | – | – | – | – | – | 212 nM | – | –
7 | COc1cc(/C=C/C(=O)/C(Cc2cn(CCCCCCNC(=O)COCC(=O)NCCCCO[C@H]3CC[C@@]4(C)C(=CC[C@H]5[C@@H]6CC[C@H]([C@H](C)CCCC(C)C)[C@@]6(C)CC[C@@H]54)C3)nn2)=C(O)/C=C/c2ccc(O)c(OC)c2)ccc1O | – | – | – | – | – | – | – | – | 1850 nM | – | –
